Data published in ChEMBL document CHEMBL1129366, “Novel selective PDE IV inhibitors as antiasthmatic agents. Synthesis and biological activities of a series of 1-aryl-2,3-bis(hydroxymethyl)naphthalene lignans” (J Med Chem, 1996).
Values joined by “and” are separate entries in the source; they are usually repeats but may differ in a detail not shown here. Identical values can stand only once.

Tests used:
Phosphodiesterase 4 = Phosphodiesterase 4 (Homo sapiens, UniProt P27815+Q08499+Q07343+Q08493); experiment: Inhibition in vitro of Phosphodiesterase 4 activity isolated from guinea pig lung; assay type: protein assay, Cavia porcellus; details: target entry is the homologue from another species
Summary of the method: (§1)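 PDEs came from guinea pig cardiac ventricle (types I, III) and lung (types IV, V). Tissue was homogenized at pH 6.5 with protease inhibitors and spun at 25000G, and the supernatant was run on DEAE-Sephacrose with a 50–1000 mM sodium acetate gradient. Assay: 40 mM Tris-HCl pH 8.0, 5 mM MgCl2, 4 mM 2-mercaptoethanol, 1.0 μM [3H]cAMP or [3H]cGMP, 20 min at 30 °C, substrate hydrolysis ≤20%. Triplicates at 3–4 inhibitor levels; IC50 read graphically.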

Phosphodiesterase 3 [1] = molecular target: T1, Phosphodiesterase 3 (Homo sapiens, UniProt Q14432+Q13370); experiment: Inhibition in vitro of Phosphodiesterase 3 isolated from guinea pig cardiac ventricle; assay type: protein assay, Cavia porcellus; details: target entry is the homologue from another species; summary of the method: as §1
Cavia porcellus [2] = experiment: Change in heart rate in guinea pigs after 3 mg/kg intravenous dose; assay type: functional
Summary of the method: (§2)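 Anesthetized guinea pigs in the histamine bronchospasm setup, with spontaneous breathing abolished by gallamine triethiodide (5 mg/kg iv). Heart rate was taken by cardiography triggered on the ECG R wave (standard limb lead II). Test agent was suspended in saline with Tween 80 and given iv 1 min before histamine. The value is the post-dose rate minus the basal rate (basal 230–330 beats/min).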

[3] = molecular target: Phosphodiesterase 1 (Cavia porcellus); experiment: Inhibition in vitro of Phosphodiesterase 1 isolated from guinea pig cardiac ventricle
Cavia porcellus [4] = experiment: Reduced histamine-induced bronchoconstriction in anesthetized guinea pig at 3 mg/kg intravenous dose; assay type: functional
Summary of the method: (§3)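 Anesthetized guinea pigs immobilized with gallamine triethiodide (5 mg/kg iv) and artificially ventilated. Histamine dihydrochloride (2 μg/kg) given iv via the lateral saphenous vein at 10 min intervals. Compound suspended in saline with Tween 80, given iv 1 min before histamine. Pulmonary inflation pressure recorded as the bronchospasm index; result expressed as percent inhibition of histamine-induced bronchoconstriction.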

Cavia porcellus [5] = experiment: Reduced histamine-induced bronchoconstriction in anesthetized guinea pig at 0.3 mg/kg intravenous dose; assay type: functional
Cavia porcellus [6] = experiment: Change in heart rate in guinea pigs after 0.3 mg/kg intravenous dose; assay type: functional; summary of the method: as §2
Cavia porcellus [7] = experiment: Change in heart rate in guinea pigs after 1 mg/kg intravenous dose; assay type: functional; summary of the method: as §2
Cavia porcellus [8] = experiment: Reduced histamine-induced bronchoconstriction in anesthetized guinea pig at 1 mg/kg intravenous dose; assay type: functional; summary of the method: as §3
Cavia porcellus [9] = experiment: Inhibition of histamine-induced bronchoconstriction in anesthetized guinea pig at 3 mg/kg intravenous dose
Cavia porcellus [10] = experiment: Inhibition of antigen-induced bronchoconstriction in anesthetized guinea pig at 3 mg/kg intravenous dose; assay type: functional
Cavia porcellus [11] = experiment: Change in heart rate in guinea pigs after 0.03 mg/kg intravenous dose; assay type: functional; summary of the method: as §2
Cavia porcellus [12] = experiment: Reduced histamine-induced bronchoconstriction in anesthetized guinea pig at 0.03 mg/kg intravenous dose; assay type: functional
Cavia porcellus [13] = experiment: Reduced histamine-induced bronchoconstriction in anesthetized guinea pig at 0.1 mg/kg intravenous dose; assay type: functional
Cavia porcellus [14] = experiment: Change in heart rate in guinea pigs after 0.1 mg/kg intravenous dose; assay type: functional; summary of the method: as §2
Cavia porcellus [15] = experiment: Inhibition of histamine-induced bronchoconstriction in anesthetized guinea pig at 0.03 mg/kg intravenous dose
Cavia porcellus [16] = experiment: (§4) Inhibition of antigen-induced bronchoconstriction in anesthetized guinea pig at 0.1 mg/kg intravenous dose; assay type: functional
Cavia porcellus [17] = experiment: Change in guinea pig heart rate after intravenous administration of 0.1 mg/kg; assay type: functional; summary of the method: as §2
Cavia porcellus [18] = experiment: as §4; assay type: functional; remark: listed apart in the source
Phosphodiesterase 3 [19] = molecular target: T1, Phosphodiesterase 3; experiment: Inhibition of Phosphodiesterase 3 from guinea pig cardiac ventricle; assay type: protein assay, Cavia porcellus; details: target entry is the homologue from another species; summary of the method: as §1
Phosphodiesterase 1 = Phosphodiesterase 1 (Homo sapiens, UniProt P54750+Q01064+Q14123); experiment: Inhibition of Phosphodiesterase 1 from guinea pig cardiac ventricle; assay type: protein assay, Cavia porcellus; details: target entry is the homologue from another species
Summary of the method: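 PDE I pooled from DEAE-Sepharose fractions of guinea pig cardiac ventricle homogenate (pH 6.5 buffer with protease inhibitors, sodium acetate gradient). Assay buffer 40 mM Tris-HCl pH 8.0, 5 mM MgCl2, 4 mM 2-mercaptoethanol. Substrate [3H]cAMP or [3H]cGMP at 1.0 μM, hydrolysis kept ≤20%. Run 20 min at 30 °C, inhibitors in DMSO. Triplicates at 3–4 concentrations, IC50 read graphically from means.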

Cavia porcellus [20] = experiment: Inhibition of histamine-induced bronchoconstriction in anesthetized guinea pig at 0.1 mg/kg intravenous dose
[21] = Inhibition of Phosphodiesterase 4 from guinea pig lung; design: species or system Cavia porcellus; summary of the method: as §1
[22] = Inhibition of Phosphodiesterase 5 from guinea pig lung; design: species or system Cavia porcellus; summary of the method: as §1

Compound | IC50 (Phosphodiesterase 4) [µM] | IC50 (Phosphodiesterase 3 [1]) [µM] | IC50 [3] [µM] | Heart rate (Cavia porcellus [6]) [beats min-1] | also measured
COc1cc2cc3c(c(-c4cc(OC)c(OC)c(OC)c4)c2cc1OC)C(=O)OC3 | 0.5 | – | – | – | –
COc1cc2cc(CO)c(CO)c(Cc3cc(OC)c(OC)c(OC)c3)c2cc1OC | 5 | 8 | 40 | – | –
COc1cc2cc(CO)c(CO)c(-c3cc(OC)c(OC)c(C(=O)N(C)C)c3)c2cc1OC | 0.005 | 0.06 | > 100 | 50 | Reduction (Cavia porcellus [5]): 69%; Heart rate (Cavia porcellus [11]): 1 beats min-1; Reduction (Cavia porcellus [12]): 59%; Reduction (Cavia porcellus [13]): 83%; Heart rate (Cavia porcellus [14]): 28 beats min-1; ED50 (Cavia porcellus [15]): 0.03 mg/kg
COc1cc2cc(CO)c(CO)cc2cc1OC | 20 | > 100 | > 100 | – | –
COc1cc(-c2c(CO)c(CO)cc3cc4c(cc23)OCO4)cc(OC)c1OC | > 30 | > 100 | > 100 | – | –
COc1ccc2c(-c3cc(OC)c(OC)c(OC)c3)c(CO)c(CO)cc2c1 | 40 | 20 | 30 | – | –
COc1ccc(C2CNC(=O)C2)cc1OC1CCCC1 (centres undefined) [ROLIPRAM] | – | – | – | – | ED50 (Cavia porcellus [16]): 19 mg/kg; Heart rate (Cavia porcellus [7]): 3 beats min-1; IC50 (Phosphodiesterase 3 [19]): > 100 µM; IC50 (Phosphodiesterase 1): > 100 µM; Reduction (Cavia porcellus [13]): 79%; ED50 (Cavia porcellus [20]): 0.01 mg/kg; Heart rate (Cavia porcellus [14]): 9 beats min-1; IC50 [21]: 1.9 µM; Reduction (Cavia porcellus [8]): 72%; IC50 [22]: > 100 µM

The next lines start with results.

IC50 (Phosphodiesterase 4) [µM] | IC50 (Phosphodiesterase 3 [1]) [µM] | IC50 [3] [µM] | Compound | Heart rate (Cavia porcellus [6]) [beats min-1] | also measured
0.3 | 0.9 | 60 | COc1cc2cc(CO)c(CO)c(-c3cc(OC)c(OC)c(OC)c3)c2cc1OC | – | Delta beats/min (Cavia porcellus [2]): 79; Reduction (Cavia porcellus [4]): 89%
0.03 | 50 | – | CCCCn1ccc(-c2c(CO)c(CO)cc3cc(OCC)c(OCC)cc23)cc1=O | -5 | Reduction (Cavia porcellus [5]): 47%
0.2 | 20 | > 100 | COc1cc2cc(CO)c(CO)c(C3=CC=NC(=O)C3)c2cc1OC | – | –
0.6 | 20 | – | COc1cc2cc(CO)c(CO)c(-c3ccn(C)c(=O)c3)c2cc1OC | – | –
0.45 | 7 | – | CCOc1cc2cc(CO)c(CO)c(-c3ccn(CCOC)c(=O)c3)c2cc1OC | 4 | Reduction (Cavia porcellus [5]): 30%; Heart rate (Cavia porcellus [2]): 6 beats min-1; Heart rate (Cavia porcellus [7]): 7 beats min-1; Reduction (Cavia porcellus [4]): 98%; Reduction (Cavia porcellus [8]): 76%
0.05 | 20 | 50 | CCOc1cc2cc(CO)c(CO)c(-c3cc(N)c(OC)c(OC)c3)c2cc1OCC.Cl | – | Reduction (Cavia porcellus [5]; 0.3 mg/kg): 45% and 90%; ED50 (Cavia porcellus [9]): 0.39 mg/kg; Heart rate (Cavia porcellus [7]): 1 beats min-1; ED50 (Cavia porcellus [10]): > 10 mg/kg; Reduction (Cavia porcellus [8]): 69%
0.5 | 14 | – | COCCn1ccc(-c2c(CO)c(CO)cc3cc(OC)c(OC)cc23)cc1=O | 3 | ED50 (Cavia porcellus [16]): 0.16 mg/kg; Reduction (Cavia porcellus [13]): 34%; Heart rate (Cavia porcellus [14]): 1 beats min-1; Reduction (Cavia porcellus [4]): 70%
0.05 | 0.09 | 100 | COc1cc2cc(CO)c(CO)c(-c3cc(OC)c(OC)c(S(C)(=O)=O)c3)c2cc1OC | -7 | Reduction (Cavia porcellus [5]): 71%; Heart rate (Cavia porcellus [11]): 3 beats min-1; Reduction (Cavia porcellus [12]): 34%; Reduction (Cavia porcellus [13]): 57%; Heart rate (Cavia porcellus [14]): 1 beats min-1; ED50 (Cavia porcellus [15]): 0.093 mg/kg
0.057 | 57 | – | CCOc1cc2cc(CO)c(CO)c(-c3ccn(CCOC)c(=O)c3)c2cc1OCC | 5 | Reduction (Cavia porcellus [5]): 92%; ED50 (Cavia porcellus [16]): 0.08 mg/kg; Heart rate (Cavia porcellus [2]): 5 beats min-1; Heart rate (Cavia porcellus [17]): 5 beats min-1; ED50 (Cavia porcellus [18]): 2.3 mg/kg; Reduction (Cavia porcellus [13]): 60%
0.2 | 1 | – | COc1ccc(-c2c(CO)c(CO)cc3cc(OC)c(OC)cc23)cc1OC | – | –
0.07 | 2 | 100 | COc1cc2cc(CO)c(CO)c(-c3cc(NC(C)=O)c(OC)c(OC)c3)c2cc1OC | – | –
